Assay outcomes from PubChem.
Apaf1 inhib – inhibitors of human Apaf-1 apoptosome, primary screen, biochemical, DEVD-Rh110 fluorescence, uHTS. Apoptotic protease-activating factor 1 (Homo sapiens), O14727. reconstituted apoptosome caspase-3 activity. inhibition, % at 20 µM. actives 0.71% (n = 330,000). AID 489030, 2010; active = inhibition of at least 40% at 20 µM;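 also: plate controls were DMSO wells for no effect and DEVD-CHO caspase inhibitor wells for full effect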
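Material: reconstituted apoptosome with Apaf-1, cytochrome c, caspase-9, procaspase-3, dATP; medium: pH 7.5 Hepes buffer with CHAPS, BSA, DTT; also added: cytochrome c and DEVD-Rh110 substrate; timing: 30 min plus 50 min, RT; signal: Rh110 fluorescence intensity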
GSTO1 counter – inhibitors of recombinant GSTO1, primary screen, counter-screen for RBBP9 inhibitor project, biochemical, fluorescence polarization. actives 1.1% (n = 300,000). Glutathione S-transferase omega-1 (Homo sapiens), P78417. activity-based probe fluorescence polarization. inhibition, % at 5.96 µM;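 active = inhibition above the campaign mean inhibition plus 3 SD, cut at about 35% in these data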;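 also: 0% = GSTO1-1 with DMSO and 100% = wells lacking GSTO1-1 enzyme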
Target sequence (P78417 whole entry, looked up): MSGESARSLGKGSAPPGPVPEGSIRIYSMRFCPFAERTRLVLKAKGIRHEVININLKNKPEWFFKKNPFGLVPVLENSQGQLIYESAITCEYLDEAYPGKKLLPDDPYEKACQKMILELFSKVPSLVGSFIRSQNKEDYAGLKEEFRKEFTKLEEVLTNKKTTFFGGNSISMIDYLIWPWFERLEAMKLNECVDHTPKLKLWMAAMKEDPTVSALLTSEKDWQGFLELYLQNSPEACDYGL
TDP2 absorb – human TDP2 enzyme inhibitors, primary screen, biochemical, epi absorbance, recombinant enzyme | Tyrosyl-DNA phosphodiesterase 2 (Homo sapiens), O95551 | T5PNP hydrolysis, p-nitrophenol absorbance 415 nm | inhibition, % at 12.8 µM | actives 0.34% (n = 370,000) | AID 720702, 2013;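 active = inhibition above the mean of all tested compounds plus 3 SD, set per campaign, cut at about 25% in these data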;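 also: 0% = DMSO with enzyme and 100% = buffer with substrate but no TDP2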
Target sequence (O95551 whole entry, looked up): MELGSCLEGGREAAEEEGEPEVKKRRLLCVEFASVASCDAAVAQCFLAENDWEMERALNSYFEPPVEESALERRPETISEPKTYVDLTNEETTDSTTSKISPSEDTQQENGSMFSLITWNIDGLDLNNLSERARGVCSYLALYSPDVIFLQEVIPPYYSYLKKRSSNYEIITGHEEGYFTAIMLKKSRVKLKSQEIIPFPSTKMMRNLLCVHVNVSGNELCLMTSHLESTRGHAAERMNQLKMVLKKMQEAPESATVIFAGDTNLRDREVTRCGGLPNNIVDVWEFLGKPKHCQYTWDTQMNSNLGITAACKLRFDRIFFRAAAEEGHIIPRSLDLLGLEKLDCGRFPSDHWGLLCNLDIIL
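Test system: human TDP2 enzyme; Input: 120 nM TDP2 per well; Buffer or medium: Mg2+-containing Tris-HCl buffer, pH 7.5; Reagent: 5 mM T5PNP; Dosing: 12.8 µM single point, 1% DMSO; Incubation: reaction 2 h, 37 °C; Detection: p-Nitrophenol epi absorbance; Read-out: % inhibition relative to enzyme-containing and enzyme-free wells; Replicates: single well per compound.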
PAD4 inh – human PAD4 inhibitors, primary screen, biochemical, fluorescence polarization, 1536-well format | Protein-arginine deiminase type-4 (Homo sapiens), Q9UM07 | recombinant PAD4, RCA probe fluorescence polarization | inhibition, % at 6.36 µM | actives 0.41% (n = 330,000) | AID 485272, 2010;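 active = percent inhibition above a cutoff equal to the mean of all tested compounds plus 3 SD, cut at about 15% in these data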;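 also: 0% = PAD4 with RCA probe and DMSO and 100% = probe without PAD4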
PRMT1 FP inh – PRMT1 methyltransferase inhibitors, primary screen, biochemical, fluorescence polarization | Protein arginine N-methyltransferase 1 (Homo sapiens), Q99873 | AID 652257, 2013 | actives 1.3% (n = 370,000) | recombinant PRMT1, activity-based probe fluorescence polarization | inhibition, % at 2.79 µM;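 active = inhibition above about 21% made by adding two undisclosed values, limit read from the data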
GSTO1 inh conf – GSTO1 inhibitor hit confirmation, counter-screen for RBBP9 inhibitor project, biochemical, fluorescence polarization, triplicate | AID 2176, 2009 | inhibition, % at 5.96 µM | shares compounds with GSTO1 counter | actives 54% (n = 2,400) | recombinant GSTO1, probe fluorescence polarization;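 active = inhibition above the primary screen's cutoff, its mean inhibition plus 3 SD, cut at about 35% in these data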;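 also: loss of polarization as inhibitors block binding of rhodamine sulfonate ester activity probe; 0% = GSTO1 with DMSO and 100% = wells lacking GSTO1 enzyme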
GSTO1 ABPP inh – inhibitors of purified human GSTO1, late-stage follow-up, biochemical, gel ABPP, SE-Rh probe, percent inhibition | shares compounds with GSTO1 counter | recombinant GSTO1, gel ABPP SE-Rh probe fluorescence | inhibition, % at 1 µM | actives 30% (n = 130) | AID 463110, 2010;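 active = inhibition of the enzyme GSTO1 above about 75%, limit read from the data; inactive = inhibition below that limit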
* marks the source's active call; other numbers are inactive results; . = no result given. Only some compounds are listed: those with a hit (about 2.6% of all), similar ones and a draw of the others.

SMILES	Apaf1 inhib	GSTO1 counter	TDP2 absorb	PAD4 inh	PRMT1 FP inh	GSTO1 inh conf	others
O=C(CCc1ccc(O)cc1)c1c(O)cc(O)cc1O	-7	46*	-6	0	4	19
O=[N+]([O-])c1ccccc1C1Nc2cccc3cccc(c23)N1	22	49*	3	-8	29*	15
C=C(C)CNC(=S)N=Nc1c(O)[nH]c2ccc([N+](=O)[O-])cc12	-11	42*	-6	-5	-7	37*
CCn1c(CSc2nnc(-c3cccnc3)n2-c2ccccc2C)nc2cc(C(=O)O)ccc21	5	69*	.	53*	.	59*
CCOc1cc(N2CCOCC2)c(OCC)cc1NC(=O)COC(=O)[C@@H]1CCCN1S(=O)(=O)c1ccccc1F	5	80*	1	-1	0	80*
Cc1ccc(-c2ccc(C#N)c(=O)n2CC(=O)N(C)C)cc1	1	-1	0	2	2	.
Oc1ccccc1C=NC(N=Cc1ccccc1O)c1ccccc1O (stereo unspecified)	.	.	-5	.	6	.
ClC(Cl)(Cl)c1nc2ccccc2n2nncc12	3	64*	8	4	-4	52*
Cc1cccc(C)c1NC(=O)C(C1CC1)n1c(=O)c(-c2cc3ccccc3[nH]2)nc2ccccc21 (stereo unspecified)	.	.	4	.	5	.
COc1cc(OC)c2cc(C(=O)N[C@H](C(=O)N3CCC[C@H]3C(=O)O)C(C)C)n(C)c2c1	-2	3	2	3	4	.
Cc1cc2nn(-c3cccc4ccccc34)nc2cc1N	28	15	-2	-3	2	.
Cc1noc(C)c1CSCC(=O)Nc1nc2ccc(S(C)(=O)=O)cc2s1	5	-2	2	0	4	.
CCOC(=O)c1nc(N/N=C/c2ccccc2)sc1Br	25	51*	4	-4	2	21
CCOc1ccc(NC(=S)Nc2ccccc2C2CC2)cc1	-2	4	-1	-1	1	.
O=C(O)C1=C(C2CCCCC2)C(=O)c2ccccc21	.	.	-1	.	1	.
COc1ccc(NC(=S)NC(=O)c2ccc(Br)o2)cc1	1	45*	7	-5	-2	35
COc1cc(/C=C2\SC(=S)N(NC(=O)c3ccccc3O)C2=O)ccc1O	5	-48	-11	-49	5	.
O=C1CCC(c2ccccc2)c2ccccc21 (stereo unspecified)	-25	2	7	3	-2	.
CN(C)c1ccc(O)c2c1CC1CC3[C@@H](N(C)C)C(=O)C(C(N)=O)=C(O)[C@]3(O)C(=O)C1=C2O (stereo partly specified)	-1	40*	10	3	31*	34
O=P(O)(Cc1ccccc1)Cc1ccccc1	0	47*	3	1	1	3
CC1(Oc2ccccc2)CCN(Cc2csc3ccccc23)C1 (stereo unspecified)	.	.	10	.	1	.
O=c1[nH]c(CCl)nc2cc(-c3ccc(F)cc3)sc12	16	97*	10	-1	-1	94*	GSTO1 ABPP inh=82*
CCCC(=O)Nc1ccc(C(=O)NNC(=S)NC(=O)c2ccc(Br)o2)cc1	9	44*	5	0	3	13
Cc1cc(NC(=O)Cc2cccs2)no1	12	44*	4	-19	7	21
Cc1ccc(NC(=O)COC(=O)CCc2ccc(S(=O)(=O)N3CCOCC3)cc2)cc1F	7	40*	3	-4	-1	4
SMILES	Apaf1 inhib	GSTO1 counter	TDP2 absorb	PAD4 inh	PRMT1 FP inh	GSTO1 inh conf	others
COc1ccc(S(=O)(=O)N(C)C)cc1NCC(=O)Nc1ccc(Br)c(C)c1	5	10	8	6	-4	.
Cc1ccc(CNc2oc(COc3ccccc3Cl)nc2C#N)cc1	24	8	-5	-4	1	.
Cc1ccc(N(C(=O)CCl)C(C(=O)NC2CCCCC2)c2cccnc2)cc1C (stereo unspecified)	.	99*	-8	1	4	92*	GSTO1 ABPP inh=71
CC(=O)Oc1ccc2occ(/C=N/c3cc(=O)[nH]c(=S)[nH]3)c(=O)c2c1	-12	73*	6	6	5	12
COc1ccc(C(=O)c2[nH]c(N)c(C(=O)NCCc3c[nH]c4ccccc34)c2-c2c(F)cccc2Cl)cc1	.	.	3	.	0	.
COC(=O)C1CN(C2CCCC2)CCS(=O)(=O)N1Cc1cn(Cc2ccc(OC)cc2)nn1 (stereo unspecified)	.	.	3	.	-1	.
Nc1ccc(N(c2ccccc2)c2ccc(N)cc2)cc1	30	43*	0	-7	2	9
CC(N=C1NS(=O)(=O)c2ccccc21)C(=O)OCC(=O)N(C)C1CCS(=O)(=O)C1 (stereo unspecified)	-6	.	2	1	0	.
COC(=O)CCC(=O)OC1(C)C(=O)C2=COC(c3ccc(OC)cc3)=CC2=C(Br)C1=O (stereo unspecified)	1	20	.	-2	.	.
O=C(CCl)N(Cc1ccccc1)c1ccccc1	-3	93*	1	0	0	96*	GSTO1 ABPP inh=36
CCS(=O)(=O)Nc1cccc(C2=NN(S(=O)(=O)CC)C(c3cccs3)C2)c1 (stereo unspecified)	-15	4	-11	-3	-1	.
Cc1ccc(N(CCC#N)C(=O)CCl)cc1C	-8	93*	6	9	-1	90*	GSTO1 ABPP inh=18
CCCOC(=O)CSC1=C(C#N)C(c2ccccc2OCC)C(C#N)C(=O)N1 (stereo unspecified)	5	71*	-3	2	8	0
COc1ccc(CCNC(=O)CSc2nc3ccsc3c(=O)n2Cc2ccccn2)cc1OC	.	.	-14	.	1	.
CCOC(=O)[C@@]12CN(C(=O)OC(C)(C)C)CC=C1N(Cc1ccc(OC)cc1)C(=O)[C@H]2CC(=O)N1CCOCC1	.	.	8	.	-1	.
CN1CCN(c2ccc3c(c2)OC[C@@H](Cc2ccccc2)NS3(=O)=O)CC1	.	.	-3	.	4	.
CCc1c(-c2ccc(F)cc2)ncn1CCc1ccccc1OC	.	.	-6	.	-1	.
O=[N+]([O-])c1ccc(/C=[N+](\[O-])[C@@H]2CCCC[C@@H]2/[N+]([O-])=C/c2ccc([N+](=O)[O-])o2)o1	10	40*	5	-11	11	18
CCN(CC)c1ccc(NS(=O)(=O)c2ccc(OC)cc2)cc1	14	56*	9	3	6	56*
